Many of the other results were omitted from the sample, so hits are more common in it than they were.
Insulin prom act = TRM-6 insulin promoter activation; hit rate 0.81% among 130,000; AID 1296; activation, % at 2 µM; TRM-6 cells, insulin promoter eGFP reporter, imaging; plate-scaled: unstimulated 0, stimulated control 100;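 active = activation at 2 µM above a set limit, confirmed on inspection of the cell images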;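 note: share of cells whose green reporter signal exceeds an intensity cutoff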
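System – human fetal islet-derived TRM-6 cells with tamoxifen-inducible insulin promoter–eGFP reporter · Amount – 1,000 cells per well · Schedule – overnight tamoxifen, then two-day compound incubation at 37 °C · Detection – high-content imaging of fixed cells with Hoechst nuclear stain · Read-out – percent cells above green-intensity threshold, converted to percent activation versus plate controls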
Each line names hits and unclear results; the compound was inactive in the other large screens; [ ] = dose if it differs, or a comment.

O=C(c1ccc(N2CCOCC2)cc1)c1cccs1	none
CCOC(=O)c1c(NC(=O)CN2CCOCC2)sc(C(=O)NC)c1C	none
CCc1nnc(NS(=O)(=O)c2ccc(NC(=O)c3cccc(Cl)c3)cc2)s1	none
CC(C)NS(=O)(=O)c1ccc2c(c1)NCC2	none
COc1ccc(OC)c(S(=O)(=O)Nc2ccc(O)c3ccccc23)c1	Insulin prom act 450
CSc1ccc(CNc2ccc(C)c(C)c2)cc1	none
O=[N+]([O-])c1ccc(N2N=C(c3ccco3)CC2c2ccccc2)cc1 (stereo not given)	none
C[N+]1(CC(=O)OCCCc2ccccc2)CCCCC1	Insulin prom act 350
COc1cc(OC)c(NC(=O)CCNS(=O)(=O)c2ccc3c(c2)oc(=O)n3C)cc1Cl	none
Oc1ccc(-c2csc(-c3ccccc3)n2)cc1O	none
O=S(=O)(NCc1ccc2c(c1)OCO2)c1cccc2cccnc12	none
Cc1cccc(-c2c3c(=O)n(C)c(=O)n(C)c3cn2C2CCCCC2)c1	none
Cc1ccccc1OCC(=O)Nc1cccc2nsnc12	none
O=C(N1CCOCC1)N1CCN(C(=O)N(c2ccccc2)c2ccccc2)CC1	none
COc1ccc2oc(C(F)(F)C(F)F)cc(=O)c2c1	none
CSc1nc(N)nc(SC2C=CCCC2)c1C#N (stereo not given)	none
CC1=C(C(=O)OCC2CCCO2)C(c2ccc(Cl)cc2)NC(=O)N1 (stereo not given)	none
Cn1cccc1/C=N/NC(=O)c1ccn[nH]1	none
CCN(CC)C(=O)N1CCc2ccccc2C1CN1C(=O)c2ccccc2C1=O (stereo not given)	none
O=C1CCCC2=C1C(c1ccccc1)CC(=O)N2c1ccccc1 (stereo not given)	Insulin prom act 181.8
Cc1cc(NC(=O)COC(=O)COc2ccc(C(=O)c3ccccc3)cc2)no1	none
CCOC(=O)C1CCCN(S(=O)(=O)c2ccc(C)cc2)C1 (stereo not given)	none
COc1ccc(CNC(=O)C(c2ccco2)N(C(=O)c2ccccn2)c2ccccc2)cc1 (stereo not given)	none
N#Cc1nn(-c2ccccc2)nc1N1CCCCC1	none
CN(C)CCCn1c(NCc2ccc3c(c2)OCO3)nc2ccccc21	none
Cc1nn(C)cc1C(C(=O)NC1CCCCC1)N(C(=O)Cc1cccs1)c1ccc(C(C)C)cc1 (stereo not given)	Insulin prom act 200
CC1CCCCC12NC(=O)N(CC(=O)NC(=O)NCc1ccco1)C2=O (stereo not given)	none
O=[N+]([O-])c1cccc(S(=O)(=O)NCCCN2CCOCC2)c1	none
C=C(C)Cn1c(SCC(=O)O)nnc1-c1ccc(OC)cc1	none
O=C(CCn1c(=O)c2sccc2n(CC(=O)OCc2ccccc2)c1=O)NCc1ccccc1	none
CCCc1cc(C(=O)NNC(=S)NC(C)c2ccccc2)cs1 (stereo not given)	none
CCCNC(=O)CN(CCc1ccccc1)S(C)(=O)=O	Insulin prom act 92.9
CCN1CCCC1CNS(=O)(=O)c1ccc(C(=O)Nc2ccccc2)cc1 (stereo not given)	Insulin prom act 500.0
COc1ccc(S(=O)(=O)N2CC(O)CC2C(=O)OCc2nc3sc(C)c(C)c3c(=O)[nH]2)cc1 (stereo not given)	none
CN1CC(=O)N(CC(=O)Nc2cccc(S(=O)(=O)N3CCOCC3)c2)C1=O	none
COc1cccc(NC(=O)CN(c2cccc(F)c2)S(C)(=O)=O)c1	Insulin prom act 444
CC(C)NC(=O)/C(C#N)=C\c1ccc(N(C)C)o1	Insulin prom act 560
COC(=O)c1cc(-c2ccc(Cl)cc2Cl)n[nH]1	none
Cc1cccc(NC(=S)N/C(=N/S(=O)(=O)c2ccccc2)c2ccccc2)c1	none
Cc1nnc(NC(=O)CSc2nnc(Cc3ccccc3)n2-c2ccccc2)s1	Insulin prom act 660.0
Cc1nn(CC(O)Cn2cnc3c2c(=O)n(C)c(=O)n3C)c(C)c1Br (stereo not given)	none
Nc1nc(SCC(=O)Nc2ncc(C(F)(F)F)cc2Cl)n[nH]1	none
CN(CCOc1ccccc1)CC(=O)Nc1cc([N+](=O)[O-])ccc1Cl	none
O=C(CSc1n[nH]c(-c2ccccc2Br)n1)NCCN1C(=O)CSC1=O	none
CCOC(=O)C1CN(S(=O)(=O)c2cccc(C(F)(F)F)c2)c2cc(CC(=O)OC)ccc2O1 (stereo not given)	none
O=S(NC1CCCCC1)C12CC3CC(CC(C3)C1)C2 (stereo not given)	none
COc1ccc(/C=N/NS(=O)(=O)c2ccccc2)cc1OS(=O)(=O)c1ccc(C)cc1	none
Cc1cc(N2C(=O)C=CC2=O)c([N+](=O)[O-])cc1C	none
Cc1cc(NC(=O)c2ccc(NC(=O)CC(C)C)cc2)no1	Insulin prom act 523
Cc1cc(C)n2nc(-c3ccc(F)cc3)nc2n1	none
Cc1cccc(OCc2nnc(NC(=O)c3cccs3)s2)c1	none
FC(F)(F)c1nc2ccccc2nc1N/N=C\c1ccccc1	none
CCCN(Cc1cc2cc(C)ccc2[nH]c1=O)S(C)(=O)=O	none
O=C1NN(c2ccccc2)C(=O)/C1=C/c1ccc(Sc2cccc3ccccc23)o1	none
NS(=O)(=O)c1cccc(NC(=O)COC(=O)Cc2ccc(Cl)cc2)c1	none
O=C(N1CCCCCC1)N1CCN(C(=O)N2CCOCC2)CC1	Insulin prom act 488
CCC1=Nc2cc(C(=O)O)ccc2Sc2ccccc21	none
Cc1cc(C)c(NC(=O)C2CCN(c3cnccn3)CC2)c(C)c1	Insulin prom act 481

Screens deposited in PubChem by Columbia University Molecular Screening Center.
